Measurements published in PubChem BioAssay AID624362 (Broad Institute, 2012).
Calls of active or inactive are those of the source.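 How the source made its calls: active means compounds cutting cell ATP signal whose AC50 is at most twice their top valid dose; inconclusive means flat curve with 30 to 70% signal loss, or poor fit; inactive means the rest.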

test system: MALME3 melanoma viability, CellTiter-Glo ATP luminescence, 24 h; assay: cytotoxicity in MALME3 melanoma cells – cell-based, CellTiter-Glo luminescence, dry powder, set 3, orthogonal assay for MITF inhibitor project, dose response (AID 624362)
Procedure, shortened: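 Assay system: MALME3 melanoma cell line; Amount: 3000 cells/well; Medium: phenol-red-free IMDM supplemented with 10% FBS; Compound: multi-dose series, pinned; Timing: compound exposure at 37 °C, cells plated one day earlier; Technique: CellTiter-Glo ATP luminescence; Evaluation: cell viability inferred from cellular ATP level; Controls: parthenolide at 27 µM as positive control.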

For `NC1=C(NS(=O)(=O)c2ccc(Br)s2)C(=O)c2ccccc2C1=O`, the AC50 was > 70 µM (inactive).
`O=C1C(NS(=O)(=O)c2ccccc2)=C(c2ccccc2)C(=O)c2ccccc21` was tested, and the AC50 was > 70 µM (inactive).

Point of comparison: `COC1=C(Nc2ccccc2)C(=O)c2ccccc2C1=O`, AC50 7.46 µM. Against it:
- COC1=C(NS(=O)(=O)c2ccc(Br)cc2)C(=O)c2ccccc2C1=O — 2-fold higher, 14.7 µM
- O=C1C=C(Nc2ccccc2)C(=O)c2ccccc21 — 2.6-fold lower, 2.89 µM
- O=C1C=C(NS(=O)(=O)c2ccc(Br)cc2)C(=O)c2ccccc21 — 1.9-fold higher, 14.3 µM
- O=C1C=C(NS(=O)(=O)c2cccs2)C(=O)c2ccccc21 — 2.1-fold higher, 15.3 µM
- O=C1C=C(NS(=O)(=O)c2ccccc2)C(=O)c2ccccc21 — 1.6-fold higher, 11.6 µM
- NC1=C(NS(=O)(=O)c2cccs2)C(=O)c2ccccc2C1=O — 2.3-fold higher, 16.8 µM
- COC1=C(NS(=O)(=O)c2cccs2)C(=O)c2ccccc2C1=O — 3.1-fold higher, 23.4 µM
- NC1=C(NS(=O)(=O)c2ccccc2)C(=O)c2ccccc2C1=O — 2-fold higher, 15 µM
- O=C1C(Nc2ccccc2)=C(c2ccccc2)C(=O)c2ccccc21 — 4.8-fold higher, 36 µM
